For data set [1], the system named is Klebsiella pneumoniae. The data set can be described thus: Antibacterial activity against Klebsiella pneumoniae isolate 212232 after 18 hrs by broth microdilution method. In kind it is functional. As to conditions: isolate 212232, 18 h. Put shortly: (§1)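 CLSI broth microdilution in Mueller-Hinton broth with 16 mg/L 2,2'-bipyridyl added. Compounds were dissolved in DMSO, or in water for meropenem and ceftizoxime sodium, then serially diluted in growth medium.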
In general terms: Broth dilution looks for growth in wells or tubes with falling amounts of substance.

The test system of data set [2] is Klebsiella pneumoniae. The data set can be described thus: In vivo antibacterial activity against multidrug resistant Klebsiella pneumoniae isolate 212232 infected in Kunming mouse systemic infection model assessed as increase in mouse survival administered subcutaneously 0.5 to 4 hrs post infection measured after 48 hrs by Bliss method. The format is functional. The conditions noted are these: isolate 212232, sc. Put shortly:
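Kunming mice, half male and half female, 18–22 g, 5 per group. Infected intraperitoneally with 0.5 mL of MDR clinical K. pneumoniae 212232 at 3×10^6 CFU/mL. Subcutaneous doses of 3.125, 6.25, 12.5, 25, 50 and 100 mg/kg were given at 0.5 and 4.0 h post-infection.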

For data set [3], the system named is Klebsiella pneumoniae. The data set can be described thus: In vivo antibacterial activity against multidrug resistant Klebsiella pneumoniae isolate 212232 infected in Kunming mouse systemic infection model assessed as increase in mouse survival at 100 mg/kg, sc administered 0.5 to 4 hrs post infection measured after 48 hrs by Bliss method. The format is functional. The conditions noted are these: isolate 212232, sc. The gist of the method: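 Lethal intraperitoneal infection of Kunming mice (mixed sex, 18–22 g, 5 per group) with 0.5 mL MDR K. pneumoniae 212232 at 3×10^6 CFU/mL. The 100 mg/kg dose was given subcutaneously at 0.5 and 4.0 h post-infection. Read-out is the percentage of mice surviving at 48 h after treatment.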

Data set [4] deals with Pseudomonas aeruginosa. The data set can be described thus: Antibacterial activity against extended spectrum beta-lactamase IMP-4 producing multidrug resistant Pseudomonas aeruginosa clinical isolates after 18 hrs by broth microdilution method. The format is functional.
For data set [5], the system named is Plasma. The data set can be described thus: Fraction unbound in human plasma at 10 uM after 4 hrs by LC-MS/MS based rapid equilibrium dialysis method. The format is ADME, cell-free. The gist of the method: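 Human plasma spiked at 10 μM was dialysed against buffer in a rapid equilibrium dialysis device for 4 h at 37 °C under 5% CO2 (n = 4). Both sides were quantified by LC–MS/MS. Fraction unbound was taken as the buffer concentration divided by the total plasma-side concentration.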
(Equilibrium dialysis compares concentrations on both sides of a semipermeable membrane.)

Data set [6] can be described thus: Drug degradation in human plasma at 10 uM after 4 hrs by LC-MS/MS analysis. The format is ADME, cell-free. As to conditions: read-out: Drug degradation. The gist of the method:
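Human plasma containing compound (10 μM, n = 4) was incubated for 4 h at 37 °C under 5% CO2. Concentrations at T0 and at 4 h were measured by LC–MS/MS, and degradation was expressed as a percentage relative to the T0 average.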

Data set [7] has as its system Escherichia coli. The data set can be described thus: Antibacterial activity against Escherichia coli isolate 210737 after 18 hrs by broth microdilution method. The conditions noted are these: isolate 210737, 18 h. In kind it is functional. The gist of the method: as §1
Data set [8] is described as follows: Volume of distribution in steady state in Sprague-Dawley rat at 1 mg/kg, iv measured up to 180 mins by LC-MS/MS analysis. The format is ADME, organism-based. As to conditions: in vivo, read-out: Vdss. Put shortly:
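Male Sprague-Dawley rats (200–220 g, n = 3 per group) received 1.0 mg/kg iv in water. Blood was taken from the retrobulbar vein at 2, 5, 15, 30, 45, 60, 90 and 180 min. Plasma was quantified by LC–MS/MS, and parameters were derived by noncompartmental analysis of mean plasma concentrations.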

In data set [9] the test system is Klebsiella pneumoniae. The data set can be described thus: Antibacterial activity against extended spectrum beta-lactamase KPC-2 producing multidrug resistant Klebsiella pneumoniae clinical isolates after 18 hrs by broth microdilution method. The conditions noted are these: Klebsiella pneumoniae, 18 h; read-out: MIC. In kind it is functional.
For data set [10], the system named is Acinetobacter baumannii. The data set can be described thus: Antibacterial activity against extended spectrum beta-lactamase OXA-23 producing multidrug resistant Acinetobacter baumannii clinical isolates after 18 hrs by broth microdilution method. The format is functional.
Data set [11] has as its system Escherichia coli. The data set can be described thus: In vivo antibacterial activity against Escherichia coli isolate 210737 infected in Kunming mouse systemic infection model assessed as increase in mouse survival administered subcutaneously 0.5 to 4 hrs post infection measured after 48 hrs by Bliss method. In kind it is functional. As to conditions: isolate 210737, sc. The gist of the method:
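Kunming mice, half male and half female, 18–22 g, 5 per group. Lethal systemic infection by intraperitoneal injection of 0.5 mL clinical E. coli 210737 inoculum at 5×10^4 CFU/mL. Given subcutaneously twice, at 0.5 and 4.0 h post-infection, at doses of 0.625 to 20 mg/kg.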

The subject of data set [12] is Escherichia coli. The data set can be described thus: Antibacterial activity against extended spectrum beta-lactamases producing Escherichia coli clinical isolates after 18 hrs by broth microdilution method. In kind it is functional.
Data set [13] is described as follows: in vivo. As to conditions: Sprague-Dawley, rat, iv, 1 mg/kg.
Data set [14] can be described thus: Clearance in Sprague-Dawley rat at 1 mg/kg, iv measured up to 180 mins by LC-MS/MS analysis. The conditions noted are these: in vivo.
A short description of data set [15]: in vivo. As to conditions: Sprague-Dawley, rat, iv, 1 mg/kg. This is another data set of the same source.

Values after ≈ are worked out from the molar mass of the structure shown. Some results are limits rather than exact numbers.

Broadly, the MIC is the least concentration at which growth counts as inhibited. A word on the ED50: it is the dose that gives a 50% effect, or the effect in half of the subjects. As usually defined, the AUC(0-t) is exposure summed from dosing to a finite time, without extrapolation to infinity. Read a low AUC(0-t) as less exposure. On to `CC1(C)[C@H](NC(=O)/C(=N\OCc2cc(=O)c(O)cn2O)c2csc(N)n2)C(=O)N1OS(=O)(=O)O`, for which the MIC in [1] was 0.25 µg/mL (≈ 0.482 µM); in data set [4], 1 to 4 µg/mL (≈ 1.93 to 7.71 µM); in [7], 0.25 µg/mL (≈ 0.482 µM); in data set [9], 0.25 to 64 µg/mL (≈ 0.482 to 123 µM); in data set [10], 0.5 to 64 µg/mL (≈ 0.964 to 123 µM); in data set [12] it was 0.25 to 1 µg/mL (≈ 0.482 to 1.93 µM). The results for the ED50 in [2] and in data set [11] were more than 100 mg/kg and 4.19 mg/kg, respectively. Also, the survival at 100 mg/kg in data set [3] is 40%. For the same compound, the Fu in [5] came out at 47%. In data set [6], the metabolised at 4 h, 10 µM amounted to 12%. Also, the Vd in data set [8] is 0.14 L/kg. The AUC(0-t) at 3 h in [13] stood at 1710 ng·h/mL.
For orientation: clearance means a measure of how efficiently the substance is removed, as volume per time. Low values mean a low capacity for elimination, high ones a high capacity for elimination. By half-life is commonly meant the time needed for the level to fall by half in the phase considered. The low end stands for fast loss, the high end for slow loss. As for `CC(C)C(O/N=C(\C(=O)N[C@@H]1C(=O)N(OS(=O)(=O)O)C1(C)C)c1nc(N)sc1Cl)c1cc(=O)c(O)cn1O` (stereo partly drawn), the minimum inhibitory concentration (MIC) was 0.06 µg/mL (≈ 0.101 µM) in data set [1]; 0.25 to 8 µg/mL (≈ 0.42 to 13.4 µM) in [4]; 1 µg/mL (≈ 1.68 µM) in [7]; 0.06 to 0.5 µg/mL (≈ 0.101 to 0.84 µM) in data set [9]; 0.06 to 2 µg/mL (≈ 0.101 to 3.36 µM) in [10]; 0.06 to 1 µg/mL (≈ 0.101 to 1.68 µM) in data set [12]. Further, the Fu in data set [5] was 23%. Further, in data set [14], the clearance at 3 h stood at 26.9 mL/min/kg. In addition, the metabolised at 4 h, 10 µM in data set [6] came to 22%. For the same compound, in data set [8], the Vd is 1.41 L/kg. The ED50 in data set [11] was found to be 6.94 mg/kg. In addition, the AUC(0-t) at 3 h in [13] turned out to be 634 ng·h/mL. Besides, the half-life in [15] was 90 min.
`CC1(C)[C@H](NC(=O)/C(=N\OC(CS(C)(=O)=O)c2cc(=O)c(O)cn2O)c2csc(N)n2)C(=O)N1OS(=O)(=O)O` (stereo partly drawn): the MIC in data set [1] is 0.06 µg/mL (≈ 0.0983 µM); in data set [4] it was 1 to 32 µg/mL (≈ 1.64 to 52.4 µM); in data set [7], 0.06 µg/mL (≈ 0.0983 µM); in data set [9], 0.06 to 2 µg/mL (≈ 0.0983 to 3.28 µM); in data set [10] it was 0.25 to 2 µg/mL (≈ 0.409 to 3.28 µM). The Fu in [5] stood at 64%. For the same compound, the clearance at 3 h in [14] came out at 9.3 mL/min/kg. Besides, in data set [6], the metabolised at 4 h, 10 µM came out at 34%. Further, the Vd in data set [8] is 0.21 L/kg. In data set [11], the ED50 was 5.32 mg/kg. In data set [13], the AUC(0-t) at 3 h came to 1890 ng·h/mL. The compound further showed a half-life in data set [15] of 19.8 min.
Turning to `CC(C)C(O/N=C(\C(=O)N[C@@H]1C(=O)N(OS(=O)(=O)O)C1(C)C)c1csc(N)n1)c1cc(=O)c(O)cn1O` (stereo partly drawn), the MIC in data set [1] is less than 0.03 µg/mL; in [4], 0.25 to 1 µg/mL (≈ 0.446 to 1.78 µM); in [7] it was less than 0.03 µg/mL; in data set [10] it was 0.125 to 1 µg/mL (≈ 0.223 to 1.78 µM). This compound also had a Fu in data set [5] of 35%. Moreover, the metabolised at 4 h, 10 µM in data set [6] turned out to be 29%. Further, the Vd in data set [8] worked out at 0.3 L/kg. In addition, in data set [13], the AUC(0-t) at 3 h was 1730 ng·h/mL.
As for `CC(C)[C@H](O/N=C(\C(=O)N[C@@H]1C(=O)N(OS(=O)(=O)O)C1(C)C)c1csc(N)n1)c1cc(=O)c(O)cn1O`, the MIC in data set [4] fell in the range of 0.125 to 1 µg/mL (≈ 0.223 to 1.78 µM); in [9], 0.125 to 1 µg/mL (≈ 0.223 to 1.78 µM); in data set [10] it was 1 to 2 µg/mL (≈ 1.78 to 3.57 µM); in [12], 0.06 to 0.25 µg/mL (≈ 0.107 to 0.446 µM). Moreover, in [5], the Fu turned out to be 27%. The compound further displayed a clearance at 3 h in data set [14] of 28.5 mL/min/kg. For the same compound, the metabolised at 4 h, 10 µM in data set [6] turned out to be 23%. Also, the Vd in data set [8] came to 0.36 L/kg. Moreover, the AUC(0-t) at 3 h in [13] is 675 ng·h/mL. The compound further had a half-life in [15] of 15.6 min.
With `CSCC(O/N=C(\C(=O)N[C@@H]1C(=O)N(OS(=O)(=O)O)C1(C)C)c1csc(N)n1)c1cc(=O)c(O)cn1O` (stereo partly drawn), the MIC in [4] and in data set [10] was 0.125 to 1 µg/mL (≈ 0.216 to 1.73 µM) in each case. This compound came in with a Fu in data set [5] of 32%. Further, in [14], the clearance at 3 h worked out at 26.1 mL/min/kg. Further, the metabolised at 4 h, 10 µM in [6] is 28%. Also, in data set [8], the Vd was 0.37 L/kg. In data set [13], the AUC(0-t) at 3 h is 661 ng·h/mL. Further, the half-life in data set [15] was 15 min.
For `C[C@@H](O)[C@H]1C(=O)N2C(C(=O)O)=C(S[C@@H]3CN[C@H](C(=O)N(C)C)C3)[C@H](C)[C@H]12` [MEROPENEM], the MIC was more than 64 µg/mL in data set [1]; 32 to 64 µg/mL (≈ 83.4 to 167 µM) in [4]; 0.125 µg/mL (≈ 0.326 µM) in [7]; 32 to 64 µg/mL (≈ 83.4 to 167 µM) in [9]; 64 µg/mL (≈ 167 µM) in data set [10]; 0.125 to 8 µg/mL (≈ 0.326 to 20.9 µM) in data set [12]. Also, the ED50 in data set [2] was more than 100 mg/kg; in data set [11], 2.04 mg/kg. In addition, the survival at 100 mg/kg in [3] turned out to be 0%.
